# According to ChEMBL document CHEMBL1177647, “Synthesis and characterization of novel phenylindoles as potential probes for imaging of β-amyloid plaques in the brain” (Bioorg Med Chem, 2010):
# Assays:
# Heart [1] = assay: Biodistribution in ddY mouse heart at 0.2 to 0.4 uCi, iv after 10 mins; assay type: ADME, organism-based; conditions: in vivo
# Procedure, shortened: (§1)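 Radiotracer (0.2–0.4 μCi) given as a single tail-vein injection of 100 μL saline containing 10 μL ethanol to normal ddY mice (5 weeks old, 25–30 g). Mice were sacrificed at set times after injection. Organs were excised and weighed, and radioactivity was counted in an automatic gamma counter.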
# Heart [2] = assay: Biodistribution in ddY mouse heart at 0.2 to 0.4 uCi, iv after 30 mins; assay type: ADME, organism-based; conditions: in vivo, 0.5 h; procedure, shortened: as §1
# Heart [3] = assay: Biodistribution in ddY mouse heart at 0.2 to 0.4 uCi, iv after 60 mins; assay type: ADME, organism-based; conditions: in vivo, 1 h; procedure, shortened: as §1
# Blood [4] = assay: Biodistribution in ddY mouse blood at 0.2 to 0.4 uCi, iv after 10 mins; assay type: ADME, organism-based; conditions: in vivo; procedure, shortened: as §1
# Stomach [5] = assay: Biodistribution in ddY mouse stomach at 0.2 to 0.4 uCi, iv after 10 mins measured per gram of organ; assay type: ADME, organism-based; conditions: in vivo; procedure, shortened: as §1
# Brain [6] = assay: Biodistribution in ddY mouse brain at 0.2 to 0.4 uCi, iv after 30 mins; assay type: ADME, organism-based; conditions: in vivo, 0.5 h; procedure, shortened: as §1
# Blood [7] = assay: Biodistribution in ddY mouse blood at 0.2 to 0.4 uCi, iv after 30 mins; assay type: ADME, organism-based; conditions: in vivo, 0.5 h; procedure, shortened: as §1
# Kidney [8] = assay: Biodistribution in ddY mouse kidney at 0.2 to 0.4 uCi, iv after 2 mins; assay type: ADME, organism-based; conditions: in vivo; procedure, shortened: as §1
# Stomach [9] = assay: Biodistribution in ddY mouse stomach at 0.2 to 0.4 uCi, iv after 30 mins measured per gram of organ; assay type: ADME, organism-based; conditions: in vivo, 0.5 h; procedure, shortened: as §1
# Pancreas [10] = assay: Biodistribution in ddY mouse pancreas at 0.2 to 0.4 uCi, iv after 2 mins; assay type: ADME, organism-based; conditions: in vivo; procedure, shortened: as §1
# Intestine [11] = assay: Biodistribution in ddY mouse intestine at 0.2 to 0.4 uCi, iv after 30 mins; assay type: ADME, organism-based; conditions: in vivo, 0.5 h; procedure, shortened: as §1
# Spleen [12] = assay: Biodistribution in ddY mouse spleen at 0.2 to 0.4 uCi, iv after 2 mins; assay type: ADME, organism-based; conditions: in vivo; procedure, shortened: as §1
# Blood [13] = assay: Biodistribution in ddY mouse blood at 0.2 to 0.4 uCi, iv after 60 mins; assay type: ADME, organism-based; conditions: in vivo, 1 h; procedure, shortened: as §1
# Spleen [14] = assay: Biodistribution in ddY mouse spleen at 0.2 to 0.4 uCi, iv after 60 mins; assay type: ADME, organism-based; conditions: in vivo, 1 h; procedure, shortened: as §1
# Kidney [15] = assay: Biodistribution in ddY mouse kidney at 0.2 to 0.4 uCi, iv after 10 mins; assay type: ADME, organism-based; conditions: in vivo; procedure, shortened: as §1
# Kidney [16] = assay: Biodistribution in ddY mouse kidney at 0.2 to 0.4 uCi, iv after 60 mins; assay type: ADME, organism-based; conditions: in vivo, 1 h; procedure, shortened: as §1
# Intestine [17] = assay: Biodistribution in ddY mouse intestine at 0.2 to 0.4 uCi, iv after 10 mins; assay type: ADME, organism-based; conditions: in vivo; procedure, shortened: as §1
# Liver [18] = assay: Biodistribution in ddY mouse liver at 0.2 to 0.4 uCi, iv after 2 mins; assay type: ADME, organism-based; conditions: in vivo; procedure, shortened: as §1
# Liver [19] = assay: Biodistribution in ddY mouse liver at 0.2 to 0.4 uCi, iv after 10 mins; assay type: ADME, organism-based; conditions: in vivo; procedure, shortened: as §1
# Stomach [20] = assay: Biodistribution in ddY mouse stomach at 0.2 to 0.4 uCi, iv after 60 mins measured per gram of organ; assay type: ADME, organism-based; conditions: in vivo, 1 h; procedure, shortened: as §1
# Pancreas [21] = assay: Biodistribution in ddY mouse pancreas at 0.2 to 0.4 uCi, iv after 10 mins; assay type: ADME, organism-based; conditions: in vivo; procedure, shortened: as §1
# Brain [22] = assay: Biodistribution in ddY mouse brain at 0.2 to 0.4 uCi, iv after 10 mins; assay type: ADME, organism-based; conditions: in vivo; procedure, shortened: as §1
# Pancreas [23] = assay: Biodistribution in ddY mouse pancreas at 0.2 to 0.4 uCi, iv after 30 mins; assay type: ADME, organism-based; conditions: in vivo, 0.5 h; procedure, shortened: as §1
# Stomach [24] = assay: Biodistribution in ddY mouse stomach at 0.2 to 0.4 uCi, iv after 2 mins measured per gram of organ; assay type: ADME, organism-based; conditions: in vivo; procedure, shortened: as §1
# Intestine [25] = assay: Biodistribution in ddY mouse intestine at 0.2 to 0.4 uCi, iv after 2 mins; assay type: ADME, organism-based; conditions: in vivo; procedure, shortened: as §1
# Intestine [26] = assay: Biodistribution in ddY mouse intestine at 0.2 to 0.4 uCi, iv after 60 mins; assay type: ADME, organism-based; conditions: in vivo, 1 h; procedure, shortened: as §1
# Pancreas [27] = assay: Biodistribution in ddY mouse pancreas at 0.2 to 0.4 uCi, iv after 60 mins; assay type: ADME, organism-based; conditions: in vivo, 1 h; procedure, shortened: as §1
# Blood [28] = assay: Biodistribution in ddY mouse blood at 0.2 to 0.4 uCi, iv after 2 mins; assay type: ADME, organism-based; conditions: in vivo; procedure, shortened: as §1
# Kidney [29] = assay: Biodistribution in ddY mouse kidney at 0.2 to 0.4 uCi, iv after 30 mins; assay type: ADME, organism-based; conditions: in vivo, 0.5 h; procedure, shortened: as §1
# Brain [30] = assay: Biodistribution in ddY mouse brain at 0.2 to 0.4 uCi, iv after 60 mins; assay type: ADME, organism-based; conditions: in vivo, 1 h; procedure, shortened: as §1
# Heart [31] = assay: Biodistribution in ddY mouse heart at 0.2 to 0.4 uCi, iv after 2 mins; assay type: ADME, organism-based; conditions: in vivo; procedure, shortened: as §1
# Spleen [32] = assay: Biodistribution in ddY mouse spleen at 0.2 to 0.4 uCi, iv after 10 mins; assay type: ADME, organism-based; conditions: in vivo; procedure, shortened: as §1
# Liver [33] = assay: Biodistribution in ddY mouse liver at 0.2 to 0.4 uCi, iv after 30 mins; assay type: ADME, organism-based; conditions: in vivo, 0.5 h; procedure, shortened: as §1
# Brain [34] = assay: Biodistribution in ddY mouse brain at 0.2 to 0.4 uCi, iv after 2 mins; assay type: ADME, organism-based; conditions: in vivo; procedure, shortened: as §1
# Liver [35] = assay: Biodistribution in ddY mouse liver at 0.2 to 0.4 uCi, iv after 60 mins; assay type: ADME, organism-based; conditions: in vivo, 1 h; procedure, shortened: as §1
# Spleen [36] = assay: Biodistribution in ddY mouse spleen at 0.2 to 0.4 uCi, iv after 30 mins; assay type: ADME, organism-based; conditions: in vivo, 0.5 h; procedure, shortened: as §1
# Brain [37] = assay: In vivo binding affinity to amyloid beta 42 in mouse brain by neuropathological staining; assay type: ADME, organism-based
# [38] = Displacement of [125I]IMPY from amyloid beta42 by gamma counting
Drug uptake (Heart [1]),Drug uptake (Heart [2]),Drug uptake (Heart [3]),Drug uptake (Blood [4]),Drug uptake (Stomach [5]),Drug uptake (Brain [6]),Drug uptake (Blood [7]),Drug uptake (Kidney [8]),Drug uptake (Stomach [9]),Drug uptake (Pancreas [10]),Drug uptake (Intestine [11]),Drug uptake (Spleen [12]),Drug uptake (Blood [13]),Drug uptake (Spleen [14]),Drug uptake (Kidney [15]),Drug uptake (Kidney [16]),Drug uptake (Intestine [17]),Drug uptake (Liver [18]),Drug uptake (Liver [19]),Drug uptake (Stomach [20]),Compound,further results
4.82 % ID/g,1.87 % ID/g,1.84 % ID/g,4.53 % ID/g,10.65 %ID,0.96 % ID/g,3.68 % ID/g,9.49 % ID/g,17.77 %ID,5.21 % ID/g,4.52 % ID/g,4.13 % ID/g,3.29 % ID/g,2.24 % ID/g,4.46 % ID/g,4.71 % ID/g,3.09 % ID/g,10.2 % ID/g,5.14 % ID/g,16.26 %ID,CN(C)c1ccc(-c2cc3cc([125I])ccc3[nH]2)cc1,Drug uptake (Pancreas [21]): 4.13 % ID/g; Drug uptake (Brain [22]): 1.19 % ID/g; Drug uptake (Pancreas [23]): 3.1 % ID/g; Drug uptake (Stomach [24]): 4.03 %ID; Drug uptake (Intestine [25]): 1.8 % ID/g; Drug uptake (Intestine [26]): 6.08 % ID/g; Drug uptake (Pancreas [27]): 2.3 % ID/g; Drug uptake (Blood [28]): 6.18 % ID/g; Drug uptake (Kidney [29]): 4.58 % ID/g; Drug uptake (Brain [30]): 0.71 % ID/g; Drug uptake (Heart [31]): 8.08 % ID/g; Drug uptake (Spleen [32]): 3.28 % ID/g; Drug uptake (Liver [33]): 3.55 % ID/g; Drug uptake (Brain [34]): 1.19 % ID/g; Drug uptake (Liver [35]): 3.24 % ID/g; Drug uptake (Spleen [36]): 2.6 % ID/g
–,–,–,–,–,–,–,–,–,–,–,–,–,–,–,–,–,–,–,–,CN(C)c1ccc(-c2cc3cc(I)ccc3[nH]2)cc1,Activity (Brain [37]): Not Active; Ki [38]: 0.00424 µM
2.97 % ID/g,1.47 % ID/g,1.06 % ID/g,1.97 % ID/g,1.38 %ID,1.36 % ID/g,1.38 % ID/g,8.76 % ID/g,2.67 %ID,4.54 % ID/g,12.32 % ID/g,4.22 % ID/g,0.74 % ID/g,2.02 % ID/g,4.96 % ID/g,2.05 % ID/g,6.85 % ID/g,17.81 % ID/g,13.96 % ID/g,3.06 %ID,COc1ccc(-c2cc3cc([125I])ccc3[nH]2)cc1,Drug uptake (Pancreas [21]): 3.94 % ID/g; Drug uptake (Brain [22]): 2.07 % ID/g; Drug uptake (Pancreas [23]): 1.95 % ID/g; Drug uptake (Stomach [24]): 0.72 %ID; Drug uptake (Intestine [25]): 1.9 % ID/g; Drug uptake (Intestine [26]): 20.35 % ID/g; Drug uptake (Pancreas [27]): 1.29 % ID/g; Drug uptake (Blood [28]): 3.59 % ID/g; Drug uptake (Kidney [29]): 2.89 % ID/g; Drug uptake (Brain [30]): 1.16 % ID/g; Drug uptake (Heart [31]): 7.72 % ID/g; Drug uptake (Spleen [32]): 3.43 % ID/g; Drug uptake (Liver [33]): 10.38 % ID/g; Drug uptake (Brain [34]): 2.11 % ID/g; Drug uptake (Liver [35]): 8.22 % ID/g; Drug uptake (Spleen [36]): 2.96 % ID/g
3.59 % ID/g,2.96 % ID/g,1.88 % ID/g,1.71 % ID/g,1.34 %ID,1.42 % ID/g,1.36 % ID/g,5.53 % ID/g,2.55 %ID,2.31 % ID/g,8.54 % ID/g,7.83 % ID/g,0.8 % ID/g,5.89 % ID/g,4.31 % ID/g,2.61 % ID/g,3.57 % ID/g,22.85 % ID/g,26.83 % ID/g,1.68 %ID,CNc1ccc(-c2cc3cc([125I])ccc3[nH]2)cc1,Drug uptake (Pancreas [21]): 2.87 % ID/g; Drug uptake (Brain [22]): 1.68 % ID/g; Drug uptake (Pancreas [23]): 2.12 % ID/g; Drug uptake (Stomach [24]): 0.52 %ID; Drug uptake (Intestine [25]): 0.97 % ID/g; Drug uptake (Intestine [26]): 9.48 % ID/g; Drug uptake (Pancreas [27]): 1.27 % ID/g; Drug uptake (Blood [28]): 3.77 % ID/g; Drug uptake (Kidney [29]): 3.84 % ID/g; Drug uptake (Brain [30]): 0.83 % ID/g; Drug uptake (Heart [31]): 5.68 % ID/g; Drug uptake (Spleen [32]): 19.67 % ID/g; Drug uptake (Liver [33]): 23.07 % ID/g; Drug uptake (Brain [34]): 1.1 % ID/g; Drug uptake (Liver [35]): 15.89 % ID/g; Drug uptake (Spleen [36]): 10.34 % ID/g
–,–,–,–,–,–,–,–,–,–,–,–,–,–,–,–,–,–,–,–,Oc1ccc(-c2cc3cc(I)ccc3[nH]2)cc1,Ki [38]: 0.0329 µM
